# What was measured:
# Type in all cases: functional
# Enterococcus faecalis = experiment: Antibacterial activity was determined against gram positive organism, Streptococcus faecalis MGH-2; details: Enterococcus faecalis; read-out: MIC
# In short: (§1)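 MIC (µg/mL) by standard microtitration against a panel of 10 Gram-positive and Gram-negative organisms; values averaged from multiple experiments.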
# Streptococcus pyogenes [1] = experiment: Antibacterial activity was determined against gram positive organism, Streptococcus pyogenes C203; details: Streptococcus pyogenes; read-out: MIC; in short: as §1
# Staphylococcus aureus [2] = experiment: Antibacterial activity was determined against gram positive organism, Staphylococcus aureus H228; details: Staphylococcus aureus; read-out: MIC; in short: as §1
# Bacteria [3] = experiment: Antibacterial activity was determined against gram negative organism, Providencia rettgeri. M1771; details: Bacteria; read-out: MIC; in short: as §1
# Staphylococcus aureus [4] = experiment: Antibacterial activity was determined against gram positive organism, Staphylococcus aureus UC76; details: Staphylococcus aureus; read-out: MIC; in short: as §1
# [5] = target: DNA gyrase (Escherichia coli) (UniProt P0AES6+P0AES4); experiment: Minimum inhibitory concentration against Escherichia coli DNA-gyrase in supercoiling assay
# Bacteria [6] = experiment: MIC ratio measured as the mean MICs of gram-negative bacteria
# In short: (§2)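 Geometric mean of the microtitration MICs (µg/mL) over the Gram-negative organisms, and separately over the Gram-positive organisms, of the 10-strain panel; individual MICs averaged from multiple experiments.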
# Streptococcus pneumoniae [7] = experiment: Antibacterial activity was determined against gram positive organism, Streptococcus pneumoniae SV-1; details: Streptococcus pneumoniae; read-out: MIC; in short: as §1
# Escherichia coli [8] = experiment: The in vivo potency was determined in female charles river CD-1 mice infected with Escherichia coli after peroral administration; details: Escherichia coli, po; read-out: PD50
# In short: (§3)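 Acute lethal systemic infection in female CD-1 mice, 16 mice per route; single dose given orally by gavage at the time of challenge; median protective dose (PD50, mg/kg) determined.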
# Pseudomonas aeruginosa = experiment: Antibacterial activity was determined against gram negative organism, Pseudomonas aeruginosa UI-18; details: Pseudomonas aeruginosa; read-out: MIC; in short: as §1
# Enterobacter cloacae = experiment: Antibacterial activity was determined against gram negative organism, Enterobacter cloacae MA2646; details: Enterobacter cloacae; read-out: MIC
# Escherichia coli [9] = experiment: Antibacterial activity was determined against gram negative organism, Escherichia coli vogel; details: Escherichia coli; read-out: MIC; in short: as §1
# Klebsiella pneumoniae = experiment: Antibacterial activity was determined against gram negative organism, Klebsiella pneumoniae MGH-2; details: Klebsiella pneumoniae; read-out: MIC; in short: as §1
# Streptococcus pyogenes [10] = experiment: The in vivo potency was determined in female charles river CD-1 mice infected with Streptococcus pyogenes after peroral administration; details: Streptococcus pyogenes, po; read-out: PD50; in short: as §3
# Escherichia coli [11] = experiment: The in vivo potency was determined in female charles river CD-1 mice infected with Escherichia coli after sc administration; details: Escherichia coli, sc; read-out: PD50
# In short: (§4)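 Acute lethal systemic infection in female CD-1 mice, 16 mice per route; single subcutaneous dose given at the time of challenge; median protective dose (PD50, mg/kg) determined.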
# Bacteria [12] = experiment: MIC ratio measured as the mean MICs of gram-positive bacteria; in short: as §2
# Streptococcus pyogenes [13] = experiment: The in vivo potency was determined in female charles river CD-1 mice infected with Streptococcus pyogenes after sc administration; details: Streptococcus pyogenes, sc; read-out: PD50; in short: as §4
# Streptococcus pneumoniae [14] = experiment: The in vivo potency was determined in female charles river CD-1 mice infected with Streptococcus pneumoniae after peroral administration; details: Streptococcus pneumoniae, po; read-out: PD50; in short: as §3
# Streptococcus pneumoniae [15] = experiment: The in vivo potency was determined in female charles river CD-1 mice infected with Streptococcus pneumoniae after sc administration; details: Streptococcus pneumoniae, sc; read-out: PD50; in short: as §4
Compound,MIC (Enterococcus faecalis) [µg/mL],MIC (Streptococcus pyogenes [1]) [µg/mL],MIC (Staphylococcus aureus [2]) [µg/mL],MIC (Bacteria [3]) [µg/mL],MIC (Staphylococcus aureus [4]) [µg/mL],MIC [5] [µg/mL],Geometric mean MIC over Gram-negative bacteria (µg/mL) (Bacteria [6]),MIC (Streptococcus pneumoniae [7]) [µg/mL],ED50 (Escherichia coli [8]) [mg/kg],MIC (Pseudomonas aeruginosa) [µg/mL],MIC (Enterobacter cloacae) [µg/mL],MIC (Escherichia coli [9]) [µg/mL],MIC (Klebsiella pneumoniae) [µg/mL],ED50 (Streptococcus pyogenes [10]) [mg/kg],ED50 (Escherichia coli [11]) [mg/kg],Geometric mean MIC over Gram-positive bacteria (µg/mL) (Bacteria [12]),ED50 (Streptococcus pyogenes [13]) [mg/kg],ED50 (Streptococcus pneumoniae [14]) [mg/kg],ED50 (Streptococcus pneumoniae [15]) [mg/kg]
CC1CN(c2cc3c(cc2F)c(=O)c(C(=O)O)cn3C2CC2)CCN1 (configuration not stated),0.4,0.2,0.4,0.1,0.1,0.5,0.066,0.2,1,0.4,0.025,0.025,0.05,39,0.4,0.23,12,–,–
CC1CN(c2cc3c(c(N)c2F)c(=O)c(C(=O)O)cn3C2CC2)CCN1 (configuration not stated),0.2,0.2,0.2,0.1,0.05,0.5,0.058,0.1,2,0.4,0.025,0.013,0.025,66,0.4,0.13,21,–,–
Nc1c(F)c(N2CCNCC2)c(Cl)c2c1c(=O)c(C(=O)O)cn2C1CC1,0.1,0.2,0.1,0.1,0.025,1,0.076,0.1,2,0.8,0.025,0.025,0.05,26,0.5,0.087,10,–,–
O=C(O)c1cn(C2CC2)c2cc(N3CCNCC3)c(F)cc2c1=O [CIPROFLOXACIN],0.8,0.8,1.6,0.05,0.2,–,–,0.8,1,0.4,–,–,0.05,> 100,0.3,–,19,> 100,228
O=C(O)c1cn(C2CC2)c2c(Cl)c(N3CCNCC3)c(F)cc2c1=O,0.4,0.2,0.1,0.1,0.05,0.5,0.066,0.1,0.8,0.4,0.025,0.025,0.05,–,0.4,0.13,–,–,–
CC1CN(c2cc3c(cc2F)c(=O)c(C(=O)O)cn3C2CC2)CC(C)N1 (configuration not stated),0.2,0.2,0.2,0.2,0.05,1,0.076,0.2,0.7,0.4,0.025,0.025,0.05,15,0.4,0.15,12,–,–
CCNCC1CCN(c2c(F)cc3c(=O)c(C(=O)O)cn4c3c2OCC4C)C1 (configuration not stated),0.1,0.013,0.2,0.8,0.025,0.5,0.4,0.1,> 100,0.8,0.2,0.2,0.4,–,11,0.057,–,–,–
Nc1c(F)c(N2CCNCC2)cc2c1c(=O)c(C(=O)O)cn2C1CC1,0.1,0.2,0.1,0.025,0.025,1,0.038,0.1,4,0.8,0.013,0.013,0.025,–,0.3,0.087,–,–,–

# Source: ChEMBL document CHEMBL1125826, “Synthesis and biological activity of 5-amino- and 5-hydroxyquinolones, and the overwhelming influence of the remote N1-substituent in determining the structure-activity relationship” (1991)
